Source: PubChem BioAssay AID493228 (Broad Institute, 2011)
Where “and” joins values, the source holds several entries; their conditions need not be identical. Identical values can stand only once. Records with an inconclusive call do not appear. Calls of active or inactive are those of the source.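 Rule for the calls: active = fitted dose curve passes 500% activation at or below the top valid tested dose; inconclusive = no clear call, values can overlap the other calls; inactive = the rest, opposite-direction activity included.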

Test system: not listed separately
Assay: HIF reporter activators, metal chelation test – cell-based, iron medium, luminescence, U2OS, dry powder, mechanism study for HIF activator project, dose response (AID 493228)
Conditions: U2OS HRE-luciferase reporter, iron medium, luminescence; at 38 µM (top of the series)
Procedure, shortened: (§1)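 Test system: U2OS 3×HRE-luciferase reporter cells. Amount: 6,000 cells/well. Doses: 8-point dilution series in 3-fold steps. Times: cells plated 24 h before dosing, compound exposure 24 h at 37 °C. Measured by: Steady-Glo luminescence.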

Row | SMILES | activation
1 | Oc1ccc(CN2CCC3CCCCC3C2)c2cccnc12 (stereo not given) | -92.3% (inactive)
2 | Cc1ccc(NC(=O)c2cc(-c3ccccc3)on2)cn1 | -1.64% (inactive)
3 | c1ccc(-c2cnc(Nc3nc(-c4ccccn4)nnc3-c3ccccc3)s2)cc1 | -26.9% (inactive)
4 | O=C(c1cc(-c2ccccc2)on1)N1CCC(N2CCOCC2)CC1 | 9.93% (inactive)
5 | O=C(NCCN1CCCCC1)c1cc(-c2ccccc2)on1 | 64.1% (inactive)
6 | O=C(c1cc(-c2ccccc2)on1)N1CCN(c2ccncc2)CC1 | -9.52% (inactive)
7 | c1ccc(-c2nnc(Nc3nc(-c4ccccn4)nnc3-c3ccccc3)s2)cc1 | 67% (inactive)
8 | c1ccc(-c2nnc(-c3ccccn3)nc2NCc2cccnc2)cc1 | 402% (inactive)
9 | O=C(Nc1ncc2ccccc2n1)c1cc(-c2ccccc2)on1 | 196% (inactive)
10 | Cc1ccc(Nc2nc(-c3ccccn3)nnc2-c2ccccc2)cn1 | 473% (inactive)
11 | OCC1CCN(Cc2ccc(O)c3ncccc23)CC1 | -91.5% (inactive)
12 | COc1ccccc1N1CCN(Cc2ccc(O)c3ncccc23)CC1 | -77.4% (inactive)
13 | O=C(Nc1nc(-c2ccccc2)cs1)c1cc(-c2ccccc2)on1 | -5.37% (inactive)
14 | O=C(c1cc(-c2ccccc2)on1)N1CCC(N2CCCC2)CC1 | 0.413% (inactive)
15 | c1ccc(-c2nnc(-c3ccccn3)nc2NCCCN2CCOCC2)cc1 | 168% (inactive)
16 | O=C(NC1Cc2ccccc2C1)c1cc(-c2ccccc2)on1 | 175% (inactive)
17 | N#CC1(c2ccccc2)CCN(Cc2ccc(O)c3ncccc23)CC1 | 10.5% (inactive)
18 | O=C(NC1CCc2ccccc2C1)c1cc(-c2ccccc2)on1 (stereo not given) | 2.06% (inactive)
19 | Oc1ccc(CN2CCC(Cc3ccccc3)CC2)c2cccnc12 | 27% (inactive)
20 | Cc1cccc(Nc2nc(-c3ccccn3)nnc2-c2ccccc2)n1 | 306% (inactive)
21 | c1ccc(-c2nnc(-c3ccccn3)nc2N2CCC(c3ccccc3)C2)cc1 (stereo not given) | 313% (inactive)
22 | CC(C)(C)OC(=O)N1CCN(Cc2ccc(O)c3ncccc23)CC1 | 10.8% (inactive)
23 | CC1CN(Cc2ccc(O)c3ncccc23)CC(C)O1 (stereo not given) | -85.2% (inactive)
24 | c1ccc(-c2nnc(-c3ccccn3)nc2Nc2nc3ccccc3s2)cc1 | -17.3% (inactive)
25 | c1ccc(-c2cccc(CNc3nc(-c4ccccn4)nnc3-c3ccccc3)c2)cc1 | 113% (inactive)
26 | CC(C)(C)c1ccc(CNc2nc(-c3ccccn3)nnc2-c2ccccc2)cc1 | 246% (inactive)
27 | Cn1c(-c2ccccc2)cnc1NC(=O)c1cc(-c2ccccc2)on1 | 23.2% (inactive)
28 | O=C(Nc1nc2ccccc2s1)c1cc(-c2ccccc2)on1 | 22.7% (inactive)

Row | SMILES | activation
29 | Cc1cccc(NC(=O)c2cc(-c3ccccc3)on2)n1 | 47.5% (inactive)
30 | O=C(Nc1nnc(-c2ccccc2)s1)c1cc(-c2ccccc2)on1 | -5.78% (inactive)
31 | c1ccc(-c2nnc(-c3ccccn3)nc2Nc2cnc3ccccc3n2)cc1 | 299% (inactive)
32 | CN1CCN(C(=O)c2cc(-c3ccccc3)on2)CC1 | 4.95% (inactive)
33 | Oc1ccc(CNC2Cc3ccccc3C2)c2cccnc12 | -87.7% (inactive)
34 | c1ccc(-c2nnc(-c3ccccn3)nc2N2CCC(C3CCCCC3)C2)cc1 (stereo not given) | 17.7% (inactive)
35 | O=C(NCc1ccccc1)c1cc(-c2ccccc2)on1 | 65.7% (inactive)
36 | CN(C)c1nc(-c2ccccn2)nnc1-c1ccccc1 | 80.9% (inactive)
37 | O=C(Nc1ccc2ccccc2n1)c1cc(-c2ccccc2)on1 | 10.3% (inactive)
38 | Cn1c(NC(=O)c2cc(-c3ccccc3)on2)nc2ccccc21 | 4.17% (inactive)
39 | C[C@@H](Nc1nc(-c2ccccn2)nnc1-c1ccccc1)C1CCCCC1 | 419% (inactive)
40 | CN1CCN(c2nc(-c3ccccn3)nnc2-c2ccccc2)CC1 | 315% (inactive)
41 | CN(C)CCNC(=O)c1cc(-c2ccccc2)on1 | 36.8% (inactive)
42 | Cc1ccccc1CNC(=O)c1cc(-c2ccccc2)on1 | 40.9% (inactive)
43 | c1ccc(-c2nnc(-c3ccccn3)nc2NCC2CC2)cc1 | 392% (inactive)
44 | Oc1ccc(CN2CCc3ccccc3C2)c2cccnc12 | -88.2% (inactive) and -90.7% (inactive)
45 | C=CCNc1nc(-c2ccccn2)nnc1-c1ccccc1 | 288% (inactive)
46 | O=C(Nc1cn2ccccc2n1)c1cc(-c2ccccc2)on1 | 36% (inactive)
47 | OCCCNc1nc(-c2ccccn2)nnc1-c1ccccc1 | 310% (inactive)
48 | Oc1ccc(CNC2CCc3ccccc32)c2cccnc12 (stereo not given) | -90.3% (inactive)
49 | Cn1c(-c2ccccc2)cnc1Nc1nc(-c2ccccn2)nnc1-c1ccccc1 | -7.02% (inactive)
50 | O=C(Nc1ncc(-c2ccccc2)o1)c1cc(-c2ccccc2)on1 | 22.7% (inactive)
51 | O=C(Nc1cnc2ccccc2c1)c1cc(-c2ccccc2)on1 | 26% (inactive)
52 | c1ccc(-c2nnc(-c3ccccn3)nc2NCC2CCOCC2)cc1 | 226% (inactive)
53 | c1ccc(-c2nnc(-c3ccccn3)nc2NCCc2ccccn2)cc1 | 460% (inactive)
54 | Cc1ccc(CNC(=O)c2cc(-c3ccccc3)on2)cc1 | 13.2% (inactive)
55 | c1ccc(-c2csc(Nc3nc(-c4ccccn4)nnc3-c3ccccc3)n2)cc1 | 73.9% (inactive)

Test system: U2OS HRE-luciferase reporter, iron medium, luminescence
Assay: as above
Conditions: not given
Procedure, shortened: as §1

Row | SMILES | AC50
56 | Cc1cccc(CNc2nc(-c3ccccn3)nnc2-c2ccccc2)c1 | 17.3 µM
57 | c1ccc(-c2ccc(CNc3nc(-c4ccccn4)nnc3-c3ccccc3)cc2)cc1 | 9.24 µM
58 | CC(C)(C)CCNC(=O)c1cc(-c2ccccc2)on1 | 23.1 µM
59 | c1ccc(CNc2nc(-c3ccccn3)nnc2-c2ccccc2)cc1 | 17 µM
60 | COc1cccc(CNc2nc(-c3ccccn3)nnc2-c2ccccc2)c1 | 22.8 µM
61 | Clc1cccc(CNc2nc(-c3ccccn3)nnc2-c2ccccc2)c1 | 17.9 µM
62 | Cc1ccc(CNc2nc(-c3ccccn3)nnc2-c2ccccc2)cc1C | 13.6 µM
63 | O=C(NCC1CC1)c1cc(-c2ccccc2)on1 | 7.37 µM
64 | CC(C)(C)CCNc1nc(-c2ccccn2)nnc1-c1ccccc1 | 17 µM and 16.2 µM
65 | O=C(NCCCO)c1cc(-c2ccccc2)on1 | 7.47 µM
66 | O=C(NCCCN1CCOCC1)c1cc(-c2ccccc2)on1 | 12 µM
67 | C[C@@H](Nc1nc(-c2ccccn2)nnc1-c1ccccc1)c1ccccc1 | 20.7 µM
68 | c1ccc(-c2nnc(-c3ccccn3)nc2NCc2ccccn2)cc1 | 27.7 µM
69 | C[C@H](Nc1nc(-c2ccccn2)nnc1-c1ccccc1)C1CCCCC1 | 18.9 µM
70 | c1ccc(-c2nnc(-c3ccccn3)nc2NCCN2CCOCC2)cc1 | 31.7 µM
71 | CCCCNC(=O)c1cc(-c2ccccc2)on1 | 7.93 µM
72 | CC(Nc1nc(-c2ccccn2)nnc1-c1ccccc1)c1ccccc1 (stereo not given) | 23.2 µM
73 | Cc1ccccc1CNc1nc(-c2ccccn2)nnc1-c1ccccc1 | 25 µM
74 | O=C(NCCCCO)c1cc(-c2ccccc2)on1 | 2.72 µM
75 | c1ccc(-c2nnc(-c3ccccn3)nc2N2CCC(N3CCOCC3)CC2)cc1 | 36 µM
76 | O=C(NCCN1CCOCC1)c1cc(-c2ccccc2)on1 | 12.4 µM
77 | COc1ccc(CNc2nc(-c3ccccn3)nnc2-c2ccccc2)cc1 | 14.3 µM
78 | O=C(NCCCn1ccnc1)c1cc(-c2ccccc2)on1 | 6.23 µM
79 | c1ccc(-c2nnc(-c3ccccn3)nc2NCC2CCCCC2)cc1 | 18.2 µM
80 | c1ccc(CCNc2nc(-c3ccccn3)nnc2-c2ccccc2)cc1 | 20.9 µM
